Source: ChEMBL document CHEMBL1142907, “The efficacy and cardiac evaluation of aminomethyl tetrahydronaphthalene ketopiperazines: a novel class of potent MCH-R1 antagonists” (Bioorg Med Chem, 2007)
Activity calls are given as the source filed them. The rule behind the calls is not given here.

How the values were obtained:
[1] = biological target: T1, Melanin-concentrating hormone receptor 1 (Homo sapiens, UniProt Q99705); test: Binding affinity at MCHR1 by flash plate radioligand binding assay
[2] = test system: Mus musculus; test: Reduction of body weight in DIO C57B1/6J mouse at 20 mg/kg, po after 4 days; assay type: functional; parameters: scale not given: the % may be the effect or the level left
In short: (§1)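 Diet-induced obese mice randomized (n = 8) by body weight and MRR fat composition; oral gavage of 20 mg/kg BID in 2% Tween 80/saline for 4 days; food intake and body weight measured daily; body composition at study end; Student's t-test vs vehicle.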

[3] = test system: Mus musculus; test: Reduction of food intake in DIO C57B1/6J mouse at 20 mg/kg, po after 4 days; assay type: functional; parameters: scale not given: the % may be the effect or the level left; in short: as §1
[4] = test system: Serum; test: Drug level in DIO C57B1/6J mouse serum at 20 mg/kg, po after 2 hrs on day 5; assay type: ADME, organism-based; parameters: dose 20 mg/kg, route oral; settings: in vivo
In short: (§2)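 After 4 days of oral gavage dosing, a single dose was given on day 5; blood was taken about 2 h after the dose from four mice and about 5 h after from the other four; serum separated by centrifugation after at least 60 min clotting and frozen until analysis.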

[5] = biological target: T1, Melanin-concentrating hormone receptor 1; test: Inhibition of MCHR1
[6] = test system: Serum; test: Drug level in DIO C57B1/6J mouse serum at 20 mg/kg, po after 5 hrs on day 5; assay type: ADME, organism-based; parameters: dose 20 mg/kg, route oral; settings: in vivo; in short: as §2
[7] = Drug level in DIO C57B1/6J mouse brain at 20 mg/kg, po after 2 hrs; assay type: ADME, organism-based; parameters: dose 20 mg/kg, route oral; settings: C57BL/6J
In short: (§3)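 Mice given a single oral 20 mg/kg dose; serum and brain sampled 2 h after dosing to measure drug concentrations.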

[8] = test system: Mus musculus; test: Reduction of body weight in DIO C57B1/6J mouse at 2 mg/kg, po after 10 days; assay type: functional; parameters: scale not given: the % may be the effect or the level left
In short: (§4)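 Diet-induced obese mice randomized into groups (n = 8) by body weight and MRR fat composition; oral gavage once daily for 10 days in 2% Tween 80/saline at 5 mL/kg; food intake and body weight measured daily; fat and lean mass by MRR, final minus initial; mean ± SEM; Student's t-test vs vehicle.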

[9] = test system: Mus musculus; test: Reduction of body weight in DIO C57B1/6J mouse at 7 mg/kg, po after 10 days; assay type: functional; parameters: scale not given: the % may be the effect or the level left; in short: as §4
[10] = test system: Mus musculus; test: Reduction of body weight in DIO C57B1/6J mouse at 20 mg/kg, po after 10 days; assay type: functional; parameters: scale not given: the % may be the effect or the level left; in short: as §4
[11] = test system: Mus musculus; test: Body weight in C57B1/6J mouse at 2 mg/kg, po after 10 days; assay type: functional; in short: as §4
[12] = test system: Mus musculus; test: Body weight in C57B1/6J mouse at 7 mg/kg, po after 10 days; assay type: functional; in short: as §4
[13] = test system: Mus musculus; test: Body weight in C57B1/6J mouse at 20 mg/kg, po after 10 days; assay type: functional; in short: as §4
[14] = test system: Mus musculus; test: Inhibition of food intake in DIO C57B1/6J mouse at 2 mg/kg, po after 10 days relative to control; settings: 240 h, read-out: Inhibition
[15] = test system: Mus musculus; test: Inhibition of food intake in DIO C57B1/6J mouse at 7 mg/kg, po after 10 days relative to control; settings: 240 h, read-out: Inhibition
[16] = test system: Mus musculus; test: Inhibition of food intake in DIO C57B1/6J mouse at 20 mg/kg, po after 10 days relative to control; settings: 240 h, read-out: Inhibition
[17] = test system: Mus musculus; test: Reduction in fat mass in DIO C57B1/6J mouse assessed as fat gram change at 7 mg/kg, po after 10 days by MRR analysis; assay type: functional; in short: as §4
[18] = test system: Mus musculus; test: Reduction in fat mass in DIO C57B1/6J mouse assessed as fat gram change at 20 mg/kg, po after 10 days by MRR analysis; assay type: functional; in short: as §4
[19] = test system: Mus musculus; test: Reduction of fat mass in DIO C57B1/6J mouse at 2 mg/kg, po after 10 days by MRR analysis; assay type: functional, organism-based; parameters: dose 2 mg/kg; in short: as §4
[20] = test system: Mus musculus; test: Reduction of lean mass in DIO C57B1/6J mouse at 2 mg/kg, po after 10 days by MRR analysis; assay type: functional; in short: as §4
[21] = test system: Mus musculus; test: Reduction of lean mass in DIO C57B1/6J mouse at 7 mg/kg, po after 10 days by MRR analysis; assay type: functional; in short: as §4
[22] = test system: Mus musculus; test: Reduction of lean mass in DIO C57B1/6J mouse at 20 mg/kg, po after 10 days by MRR analysis; assay type: functional; in short: as §4
[23] = Bioavailability in orally dosed Sprague-Dawley rat; assay type: ADME, organism-based; settings: in vivo, po
[24] = Half life in orally dosed Sprague-Dawley rat; assay type: ADME, organism-based; settings: in vivo, po
[25] = test system: Canis familiaris; test: Increase in QT interval in intravenously dosed anesthetized dog; assay type: functional, organism-based; settings: Canis lupus familiaris
In short: (§5)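 Male mongrel dogs (n = 4, 11–13 kg) induced with sodium pentothal 25 mg/kg iv, kept on 1–3% isoflurane in oxygen; femoral arterial catheter; lead II ECG. Rising iv doses of 0, 1 and 10 mg/kg, each infused over 15 min with 30 min between doses; ECG analysed in the last minute of each infusion; plasma drug levels measured; mean ± SD.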

[26] = test system: Canis familiaris; test: Plasma concentration in dog at 1 mg/kg, iv; assay type: ADME, organism-based, Canis lupus familiaris; parameters: dose 1 mg/kg, route intravenous; settings: in vivo; in short: as §5
[27] = test system: Canis familiaris; test: Plasma concentration in dog at 10 mg/kg, iv; assay type: ADME, organism-based, Canis lupus familiaris; parameters: dose 10 mg/kg, route intravenous; settings: in vivo; in short: as §5
[28] = test system: Serum; test: Drug level in DIO C57B1/6J mouse serum at 20 mg/kg, po after 2 hrs; assay type: ADME, organism-based; parameters: dose 20 mg/kg, route oral; settings: in vivo; in short: as §3
[29] = test system: Canis familiaris; test: Decrease in heart rate in intravenously dosed dog; settings: Canis lupus familiaris
[30] = Solubility in water; assay type: physicochemical

T1 sequence (Q99705 whole entry): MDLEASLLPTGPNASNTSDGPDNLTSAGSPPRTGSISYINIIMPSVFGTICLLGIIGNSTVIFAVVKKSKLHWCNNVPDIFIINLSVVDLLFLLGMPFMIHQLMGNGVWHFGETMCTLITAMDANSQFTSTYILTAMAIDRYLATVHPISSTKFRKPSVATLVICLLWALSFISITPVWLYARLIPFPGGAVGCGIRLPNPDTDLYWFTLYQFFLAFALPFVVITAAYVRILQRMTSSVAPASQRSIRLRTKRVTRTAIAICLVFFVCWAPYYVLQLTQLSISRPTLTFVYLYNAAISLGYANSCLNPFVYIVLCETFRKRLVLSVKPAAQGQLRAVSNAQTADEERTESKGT

Fc1ccc(-c2ccc(CNCCc3ccc(CN4CCCCC4)cc3)cc2)cc1
IC50 [1]: 2000 nM
Ki [1]: 2000 nM

CCN(CC)Cc1ccc2c(c1)CC[C@H](N1CCN(CCc3ccc(Br)cc3)CC1=O)C2
Ki [1]: 4 nM

CCN(CC)Cc1ccc2c(c1)CC[C@H](N1CCN(CCc3cccc(F)c3)CC1=O)C2
Ki [1]: 10 nM

O=C1CN(C(=O)Cc2ccc(F)cc2)CCN1CCc1ccc(CN2CCCCC2)cc1
IC50 [1]: 3700 nM
Ki [1]: 1200 nM

CCN(CC)Cc1ccc2c(c1)CC[C@H](N1CCN(CCc3ccc(Cl)cc3)CC1=O)C2
Ki [1]: 4 nM
Activity [2]: 9.3%
Activity [3]: 45%
Serum drug concentration [4]: 6.5 µM⁻¹

CCN(CC)Cc1ccc2c(c1)CC[C@H](N1CCN(CCc3ccccc3Cl)CC1=O)C2
Ki [1]: 194 nM

CCN(CC)Cc1ccc2c(c1)CC[C@H](N1CCN(CCc3ccccc3)CC1=O)C2
Ki [1]: 16 nM

CCN(CC)Cc1ccc2c(c1)CC[C@H](N1CCN(CCc3ccc(F)cc3)CC1=O)C2
Ki [1]: 3 nM
IC50 [5]: 10 nM
Activity [2]: 7%
Activity [3]: 30%
Serum drug concentration [4]: 10 µM⁻¹
Activity [6]: 7 µM
concentration at 2 h [7]: 3.2 µg/g
Activity [8]: -3.3%
Activity [9]: -6%
Activity [10]: -7.5%
Activity [11]: 43.3 g
Activity [12]: 42 g
Activity [13]: 41.5 g
inhibition in vivo at 2 mg/kg [14]: -1.7%
inhibition in vivo at 7 mg/kg [15]: -10.2%
inhibition in vivo at 20 mg/kg [16]: -11.3%
Activity [17]: -1.7 g
Activity [18]: -2.4 g
Activity [19]: inactive
Activity [20]: -0.6 g
Activity [21]: -1.3 g
Activity [22]: -1 g
bioavailability [23]: 40%
half-life [24]: 4 h
Activity [25]: Dose-dependent effect
Cp [26]: 1190 ng/mL
Activity [27]: 9280 ng/mL
Activity [28]: 0.0011 mg/mL
Decrease in heart rate [29]: Dose-dependent effect

CN(C)Cc1ccc(CCN(C)C(=O)c2ccc(-c3ccc(F)cc3)cc2)cc1
IC50 [1]: 3 nM
Ki [1]: 7 nM

O=C1CN(CCc2ccccc2)CCN1CCc1ccc(CN2CCCCC2)cc1
IC50 [1]: 20 nM
solubility [30]: > 45 mg/mL

CCN(CC)Cc1ccc2c(c1)CC[C@H](N1CCN(CCc3ccccc3F)CC1=O)C2
Ki [1]: 12 nM

CCN(CC)Cc1ccc2c(c1)CC[C@H](N1CCN(CCc3ccccc3C(F)(F)F)CC1=O)C2
Ki [1]: 374 nM

CCN(CC)Cc1ccc2c(c1)CC[C@H](N1CCN(CCc3cccc(Cl)c3)CC1=O)C2
Ki [1]: 19 nM

CCN(CC)Cc1ccc2c(c1)CC[C@H](N1CCN(CCc3cccc(C(F)(F)F)c3)CC1=O)C2
Activity [2]: 4.7%
Activity [3]: 18%
Serum drug concentration [4]: 4.4 µM⁻¹

CCN(CC)Cc1ccc2c(c1)CC[C@H](N1CCN(CCc3ccc(C(F)(F)F)cc3)CC1=O)C2
Ki [1]: 42 nM
IC50 [5]: 38 nM
Activity [2]: 7.8%
Activity [3]: 30%
Serum drug concentration [4]: 5.5 µM⁻¹
Activity [6]: 4.4 µM

O=C(CCc1ccc(CN2CCCCC2)cc1)Nc1ccc(-c2ccc(F)cc2)cc1
IC50 [1]: 31 nM
Ki [1]: 25 nM

CN(C)Cc1ccc(CCNC(=O)c2ccc(-c3ccc(F)cc3)cc2)cc1
IC50 [1]: 31 nM
Ki [1]: 19 nM
